For assay [1], the target named is T1, Poly(ADP-ribose) glycohydrolase (Bos taurus, UniProt O02776). As to the kind of experiment: (§1) The compound was tested for its ability to inhibit recombinant bovine polyadenosine diphosphoribose glycohydrolase catalytic fragment (rPARG-CF). The method in brief:
(§2)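 PARG activity was measured with 10 µM [α-32P]ADP-ribose polymers as substrate and varying inhibitor concentrations, with an inhibitor-free control. Enzyme was 0.25 ng of bovine thymus PARG, purified with a Red-Sepharose step, or 5 ng of rPARG-CF. Runs were done at least in triplicate. IC50 came from a sigmoidal fit of % activity against log[inhibitor].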

Assay [2] has as its target Poly(ADP-ribose) glycohydrolase (Bos taurus) (UniProt O02776). Described as §1. The procedure, abridged:
as §2

For assay [3] the target is unchanged. In words: (§3) The compound was tested for its ability to inhibit bovine thymus polyadenosine diphosphoribose glycohydrolase (bPARG). The method in brief:
as §2

The target in assay [4] is T1, Poly(ADP-ribose) glycohydrolase. The assay is described as §3. The procedure, abridged: as §2

Values joined by “and” are separate entries in the source; they are usually repeats but may differ in a detail not shown here. Equal values may be shown once. A value given as a limit tells only on which side of the number the result lay.

T1 sequence (O02776 whole entry, the tested form may be a part): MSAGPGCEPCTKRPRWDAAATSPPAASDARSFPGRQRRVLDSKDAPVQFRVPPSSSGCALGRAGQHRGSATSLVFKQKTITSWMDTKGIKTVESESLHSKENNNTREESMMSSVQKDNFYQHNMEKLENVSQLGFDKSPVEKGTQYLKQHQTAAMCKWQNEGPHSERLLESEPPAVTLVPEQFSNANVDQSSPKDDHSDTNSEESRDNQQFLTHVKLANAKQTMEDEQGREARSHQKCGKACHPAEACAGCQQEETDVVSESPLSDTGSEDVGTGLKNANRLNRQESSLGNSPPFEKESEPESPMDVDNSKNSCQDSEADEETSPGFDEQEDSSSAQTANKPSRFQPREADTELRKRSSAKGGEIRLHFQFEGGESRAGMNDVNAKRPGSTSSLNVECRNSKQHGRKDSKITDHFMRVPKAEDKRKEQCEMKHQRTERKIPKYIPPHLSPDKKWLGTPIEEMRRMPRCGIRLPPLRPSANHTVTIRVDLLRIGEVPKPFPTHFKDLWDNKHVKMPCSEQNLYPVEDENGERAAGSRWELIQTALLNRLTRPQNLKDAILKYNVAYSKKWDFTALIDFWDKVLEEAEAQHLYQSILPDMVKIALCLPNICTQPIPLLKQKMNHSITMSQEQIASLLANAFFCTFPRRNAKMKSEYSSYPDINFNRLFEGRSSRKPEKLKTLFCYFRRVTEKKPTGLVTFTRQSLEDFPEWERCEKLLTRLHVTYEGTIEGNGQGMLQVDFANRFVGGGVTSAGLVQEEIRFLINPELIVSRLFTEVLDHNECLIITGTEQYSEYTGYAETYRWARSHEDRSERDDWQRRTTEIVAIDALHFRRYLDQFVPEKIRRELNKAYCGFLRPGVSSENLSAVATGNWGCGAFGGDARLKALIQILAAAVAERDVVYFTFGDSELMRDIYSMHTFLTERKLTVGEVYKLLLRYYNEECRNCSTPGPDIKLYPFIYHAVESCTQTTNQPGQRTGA
Chain of Poly(ADP-ribose) glycohydrolase (Bos taurus) (O02776 whole entry): as the sequence (O02776 whole entry, the tested form may be a part) above

Consider `NCCCCCCNc1nc2c(N)ncnc2n1C1O[C@H](COP(=O)(O)OP(=O)(O)OC[C@H]2NC[C@H](O)[C@@H]2O)[C@@H](O)[C@H]1O` (stereo partly drawn), for which the IC50 (usually the point on the concentration scale where inhibition reaches its midpoint) in assay [1] stood at 9.5 µM. In addition, the Log IC50 in assay [2] was found to be 0.97 µM.

As to `[N-]=[N+]=Nc1nc(N)c2ncn(C3O[C@H](COP(=O)(O)OP(=O)(O)OC[C@H]4NC[C@H](O)[C@@H]4O)[C@@H](O)[C@H]3O)c2n1` (stereo partly drawn), the Log IC50 was 2.45 µM in assay [3] and 2.17 µM in assay [2]. The IC50 in assay [1] was 148 µM; in assay [4], 290 µM.

For the compound `[N-]=[N+]=Nc1nc2c(N)ncnc2n1C1O[C@H](COP(=O)(O)OP(=O)(O)OC[C@H]2NC[C@H](O)[C@@H]2O)[C@@H](O)[C@H]1O` (stereo partly drawn), the half-maximal inhibitory concentration (IC50) came out at 0.44 µM in assay [1] and 0.39 µM in assay [4].

Take `Nc1nc(O)c2ncn(C3O[C@H](COP(=O)(O)OP(=O)(O)OCC4NC[C@H](O)[C@@H]4O)[C@@H](O)[C@H]3O)c2n1` (stereo partly drawn): the Log IC50 was above 3 µM in assay [3] and 2.99 µM in assay [2].

On to `Nc1ncnc2c1ncn2C1O[C@H](COP(=O)(O)OP(=O)(O)OCC2C[C@@H](O)CN2)[C@@H](O)[C@H]1O` (stereo partly drawn) [ADENOSINE DIPHOSPHATE (HYDROXYMETHYL)PYRROLIDINE MONOALCOHOL], for which the Log IC50 stood at 0.48 µM in assay [3] and 0.623 µM in assay [2]. Also, the concentration for half-maximal inhibition (IC50) in assay [1] came to 4.2 µM; in assay [4], 3.07 µM.

With `CCCCCCNc1ncnc2c1ncn2C1O[C@H](COP(=O)(O)OP(=O)(O)OCC2NC[C@H](O)[C@@H]2O)[C@@H](O)[C@H]1O` (stereo partly drawn), the IC50 in assay [1] is 510 µM. Besides, in assay [2], the Log IC50 was 2.71 µM.

On to `Nc1ncnc2c1nc(Sc1ccc(Cl)cc1)n2C1O[C@H](COP(=O)(O)OP(=O)(O)OC[C@H]2NC[C@H](O)[C@@H]2O)[C@@H](O)[C@H]1O` (stereo partly drawn), for which, in assay [1], the IC50 stood at 120 µM. For the same compound, the Log IC50 in assay [2] worked out at 2.07 µM.

`Nc1ncnc2c1nc(NCCCCCCNC(=O)C(F)(F)F)n2C1O[C@H](COP(=O)(O)OP(=O)(O)OC[C@H]2NC[C@H](O)[C@@H]2O)[C@@H](O)[C@H]1O` (stereo partly drawn): the half-inhibitory concentration (IC50) in assay [1] was found to be 570 µM. Further, in assay [2], the Log IC50 worked out at 2.75 µM.

For the compound `Nc1nc2c(ncn2C2O[C@H](COP(=O)(O)OP(=O)(O)OCC3NC[C@H](O)[C@@H]3O)[C@@H](O)[C@H]2O)c(=O)[nH]1` (stereo partly drawn), the 50% inhibitory concentration (IC50) in assay [1] is 970 µM; in assay [4], above 1000 µM.

As to `Nc1ncnc2c1ncn2C1O[C@H](COP(=O)(O)OP(=O)(O)OCC2CCCN2)[C@@H](O)[C@H]1O` (stereo partly drawn) [ADENOSINE DIPHOSPHATE (HYDROXYMETHYL)PYRROLIDINE], the Log IC50 in assay [3] is 1.28 µM; in assay [2], 1.8 µM. Moreover, the IC50 in assay [1] came out at 63 µM; in assay [4] it was 19.2 µM.

As for `Nc1ncnc2c1ncn2[C@@H]1O[C@H](CO[P@](=O)(O)O[P@@](=O)(O)OC[C@H]2NC[C@H](O)[C@@H]2O)[C@@H](O)[C@H]1O` [ADENOSINE DIPHOSPHATE (HYDROXYMETHYL)PYRROLIDINEDIOL], the IC50 in assay [1] is 1.4 µM and 1 µM; in assay [4], 0.33 µM.

(Values after ChEMBL document CHEMBL1145115, “SAR analysis of adenosine diphosphate (hydroxymethyl)pyrrolidinediol inhibition of poly(ADP-ribose) glycohydrolase” (J Med Chem, 2003).)
